According to publication PMC12078793 (Nature Communications, 2025):

Experiments:
[1] = Blood PTH analog concentrations; assay type: in vivo; conditions: female, CD-1, mouse, serum, sc, 10 nmol/kg
pHL2-hPTH1R = molecular target: T1, pHL2-hPTH1R (Homo sapiens, UniProt Q03431); experiment: Receptor internalization in GPG-10 cells; assay type: cell-based; conditions: 1x10-8 to 1x10-5 M, fluorescence ratio 485/405, n = 3
T1 sequence (Q03431 106-593 limits assumed): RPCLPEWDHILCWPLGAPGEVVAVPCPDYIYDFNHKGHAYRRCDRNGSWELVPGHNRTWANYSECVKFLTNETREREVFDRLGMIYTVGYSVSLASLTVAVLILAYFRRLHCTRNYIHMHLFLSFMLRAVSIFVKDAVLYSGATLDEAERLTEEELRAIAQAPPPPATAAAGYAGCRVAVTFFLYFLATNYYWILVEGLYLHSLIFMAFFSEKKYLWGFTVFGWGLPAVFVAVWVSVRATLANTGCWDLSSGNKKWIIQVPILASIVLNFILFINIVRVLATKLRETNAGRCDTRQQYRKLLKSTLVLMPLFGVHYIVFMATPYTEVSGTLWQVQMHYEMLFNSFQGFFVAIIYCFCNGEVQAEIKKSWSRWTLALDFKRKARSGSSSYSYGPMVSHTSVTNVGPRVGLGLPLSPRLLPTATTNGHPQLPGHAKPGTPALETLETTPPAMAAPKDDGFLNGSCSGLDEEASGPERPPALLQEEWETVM
Method in brief: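 Assay used HEK293 cells stably expressing glosensor plus hPTH1R with pHluorin2 inserted in the ECD E2 region. Confluent monolayers were rinsed with HBSS (0.1% BSA, 10 mM HEPES, pH 7.4), and baseline was recorded for 10 min: 535 nm emission with alternating 485/405 nm excitation at 1-min cycles. Ligand was then added and reading continued for 90 min. The AUC of the 485/405 ratio vs time was taken at each concentration.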

[2] = molecular target: bovine serum albumin (bovine) (UniProt P02769); experiment: BLI
Sequence of bovine serum albumin (bovine) (P02769 25-607): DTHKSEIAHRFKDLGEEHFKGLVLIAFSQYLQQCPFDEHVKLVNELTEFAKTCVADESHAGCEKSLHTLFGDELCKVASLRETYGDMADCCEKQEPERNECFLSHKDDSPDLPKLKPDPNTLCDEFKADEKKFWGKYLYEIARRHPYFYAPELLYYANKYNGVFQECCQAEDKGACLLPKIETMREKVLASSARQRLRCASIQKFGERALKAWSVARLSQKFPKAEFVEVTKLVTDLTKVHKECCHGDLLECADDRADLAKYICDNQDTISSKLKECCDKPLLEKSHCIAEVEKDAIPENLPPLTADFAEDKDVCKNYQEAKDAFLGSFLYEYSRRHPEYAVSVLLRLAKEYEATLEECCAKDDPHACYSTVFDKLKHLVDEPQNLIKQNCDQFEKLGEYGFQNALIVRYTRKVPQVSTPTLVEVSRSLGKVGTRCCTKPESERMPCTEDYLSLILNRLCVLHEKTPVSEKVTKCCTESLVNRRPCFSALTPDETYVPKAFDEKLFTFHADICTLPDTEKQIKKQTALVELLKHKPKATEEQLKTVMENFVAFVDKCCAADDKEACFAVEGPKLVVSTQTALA

CC[C@H](C)[C@H](NC(=O)[C@H](CCC(=O)O)NC(=O)[C@H](CO)NC(=O)[C@@H](NC(=O)[C@@H](N)CO)C(C)C)C(=O)N[C@@H](CCC(N)=O)C(=O)N[C@@H](CC(C)C)C(=O)N[C@@H](CCSC)C(=O)N[C@@H](Cc1cnc[nH]1)C(=O)N[C@@H](CC(N)=O)C(=O)N[C@@H](CC(C)C)C(=O)NCC(=O)N[C@@H](CCCCN)C(=O)N[C@@H](Cc1cnc[nH]1)C(=O)N[C@@H](CC(C)C)C(=O)N[C@@H](CC(N)=O)C(=O)N[C@@H](CO)C(=O)N[C@@H](CCSC)C(=O)N[C@@H](CCC(=O)O)C(=O)N[C@@H](CCCNC(=N)N)C(=O)N[C@H](C(=O)N[C@@H](CCC(=O)O)C(=O)N[C@@H](Cc1c[nH]c2ccccc12)C(=O)N[C@@H](CC(C)C)C(=O)N[C@@H](CCCNC(=N)N)C(=O)N[C@@H](CCCCN)C(=O)N[C@@H](CCCCN)C(=O)N[C@@H](CC(C)C)C(=O)N[C@@H](CCC(N)=O)C(=O)N[C@@H](CC(=O)O)C(=O)N[C@H](C(=O)N[C@@H](Cc1cnc[nH]1)C(=O)N[C@@H](CC(N)=O)C(=O)N[C@@H](Cc1ccccc1)C(N)=O)C(C)C)C(C)C [PTH(1-34)]
half-life [1]: 18 min

L11,dW12,W23,Y36-PTHrP(7-36)
PHL2-PTH1R internalization into acidic compartments (pHL2-hPTH1R): did not induce internalization

Palm-M-PTH(1-14) (peptide)
fold lower estimated KD than the non-lipidated counterpart M-PTH(1-14) [2]: > 3 fold
